MITF act – activators of MITF-driven TRPM1 promoter reporter, primary screen, cell-based, SK-MEL-5, luciferase, single point; AID 588334, 2011; SK-MEL-5 TRPM1-promoter luciferase, 24 h; % of positive control, neutral wells = 0; hit rate 0.75% among 300,000; activation, % at 12.5 µM;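 active means mean activation of at least 80% with every replicate also reaching 80%; inconclusive means mean reaches 80% but some replicate falls short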
ERAP1 HTS inh – human ERAP1 aminopeptidase inhibitors, primary screen, biochemical, single point, plate reader; Endoplasmic reticulum aminopeptidase 1 (Homo sapiens), Q9NZ08; recombinant ERAP1, Leu-AMC fluorescence, 60 min; inhibition, % at 10.7 µM; hit rate 0.15% among 340,000; AID 652197, 2013;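 active means mean replicate inhibition of at least 30%, or all replicates individually reaching that 30% level; inactive means mean below 30% and not every replicate reaching it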
Target sequence (Q9NZ08 whole entry, looked up): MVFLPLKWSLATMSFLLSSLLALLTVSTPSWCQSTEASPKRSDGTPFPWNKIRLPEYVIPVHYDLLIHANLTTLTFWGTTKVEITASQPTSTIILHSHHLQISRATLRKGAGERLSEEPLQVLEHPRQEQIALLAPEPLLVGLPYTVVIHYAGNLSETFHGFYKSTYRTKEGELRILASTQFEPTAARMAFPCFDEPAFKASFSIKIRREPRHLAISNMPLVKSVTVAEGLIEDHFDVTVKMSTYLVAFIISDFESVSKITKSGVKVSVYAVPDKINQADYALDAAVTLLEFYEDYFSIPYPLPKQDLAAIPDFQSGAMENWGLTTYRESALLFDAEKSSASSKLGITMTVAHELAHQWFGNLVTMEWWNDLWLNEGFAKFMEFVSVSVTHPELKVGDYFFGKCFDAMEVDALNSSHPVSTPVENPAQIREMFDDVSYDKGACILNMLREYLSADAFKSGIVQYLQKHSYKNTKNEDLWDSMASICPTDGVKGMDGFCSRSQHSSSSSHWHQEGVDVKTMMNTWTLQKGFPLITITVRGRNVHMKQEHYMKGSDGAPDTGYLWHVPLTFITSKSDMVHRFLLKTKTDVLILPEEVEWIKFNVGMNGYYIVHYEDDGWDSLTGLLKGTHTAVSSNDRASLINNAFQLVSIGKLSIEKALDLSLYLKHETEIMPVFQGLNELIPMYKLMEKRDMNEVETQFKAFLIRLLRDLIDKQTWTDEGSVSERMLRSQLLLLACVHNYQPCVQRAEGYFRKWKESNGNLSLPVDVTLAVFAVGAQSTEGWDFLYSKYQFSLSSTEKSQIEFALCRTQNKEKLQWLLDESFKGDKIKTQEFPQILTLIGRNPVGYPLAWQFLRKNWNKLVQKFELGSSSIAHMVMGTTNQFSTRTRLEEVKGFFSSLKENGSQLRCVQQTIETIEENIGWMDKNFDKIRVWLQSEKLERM
esBAF inh – Bmi1 luciferase reporter increase in mESCs, primary screen, esBAF inhibitor project, mouse ES cells, Bmi1 luciferase knock-in, single point; 24 h; 100% = twice the neutral-well signal; reporter increase, % at 12.5 µM; hit rate 2% among 350,000; AID 602393, 2012; in the data active means activation above about 40%; inconclusive means no clear call, values can overlap the other calls;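 further: a rise in the Bmi1 reporter signal indicates esBAF inhibition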
Cneo AK release – Cryptococcus neoformans cell lysis inducers, primary screen, AK release luminescence, single concentration | hit rate 0.2% among 360,000 | C. neoformans lysis, adenylate kinase release luminescence, 4 h; normalised: neutral wells 0, clomiphene wells 100 | AID 651654, 2012 | lysis activity, % at 15 µM;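 active means mean lysis activity across replicates of at least 80%, whatever share of replicates individually reach that level; inactive means mean lysis activity below 80%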
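Material: C. neoformans cells | Amount: Yeast cell density of 5 × 10^6 cells/mL | Medium: Fresh YPD growth medium | Dosing: Single dose | Times: Static 4 h at 37 °C with compound, 1 h detection | Detection: AK luminescence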
Env fusion inh – inhibitors of HIV-1 Env-driven cell-cell fusion, primary screen, HeLa-JRFL effector, CEM21 target cells, luciferase. inhibition, % at 12.3 µM. AID 651610, 2012. hit rate 1.1% among 360,000;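 active means mean replicate inhibition score of at least 50 and every replicate individually at or above 50; inconclusive means only one of the two criteria met; inactive means mean below 50 and not all replicates reaching 50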
Wnt bcat act – Wnt/beta-catenin pathway activators, primary screen, cell-based, plate reader, single point; Wnt/beta-catenin reporter cell assay, activator; activation, % at 9.35 µM; hit rate 1.2% among 300,000; AID 743398, 2014; in the data active means activation above about 30%, passing the limit was not always enough; inconclusive means no clear call, values can overlap the other calls
Of the large screens only hits and unclear results are named; the others gave an inactive call. Sampled rows, rich in hits. Any-hit rate of the full collection: about 3.5%.

COc1cc2c3c(c1)C(C)=CC(C)(C)N3C(=O)C2=O	none (no result: esBAF inh, Cneo AK release)
COc1ccc(C(=O)CSc2nnc(Cn3cnc4ccccc43)o2)cc1	Env fusion inh 106 (no result: MITF act, ERAP1 HTS inh)
Cc1oc(-c2ccccc2)cc1C(=O)Nc1cccc(C(=O)O)c1	none (no result: ERAP1 HTS inh, Wnt bcat act)
C[C@H](CO)N1C[C@H](C)[C@@H](CN(C)C(=O)c2cccc(F)c2)Oc2ncc(-c3ccncc3)cc2C1=O	none (no result: MITF act, Wnt bcat act)
COc1ccc(CCN2CCCC(CN(C)C(=O)c3ccoc3)C2)cc1 (stereo unspecified)	esBAF inh 62, Wnt bcat act inconclusive
COc1ccc(C2NC(=O)NC(C)=C2C(=O)OCc2ccccc2)cc1 (stereo unspecified)	none
CCC(=O)N1[C@@H]2Cn3c(cccc3=O)[C@H]1[C@@H](C(=O)NC1CCC1)[C@@H]2CO	none (no result: MITF act, Env fusion inh, Wnt bcat act)
COc1ccc(NC(=O)Nc2ccc(Br)cn2)cc1	MITF act 87.1 (no result: esBAF inh, Cneo AK release)
C[C@H](CO)N1C[C@H](C)[C@H](CN(C)C(=O)CCC(F)(F)F)OCCCC[C@H](C)Oc2ccc(NC(=O)Cc3ccccc3)cc2C1=O	none (no result: MITF act, Wnt bcat act)
COC(=O)[C@]1(C)N[C@H](CN(C)S(=O)(=O)c2ccc(-c3ccccc3)cc2)[C@@H]2C(=O)N(Cc3ccccc3)C(=O)[C@@H]21	Env fusion inh 80.6
COc1cccc(CNC(=O)CCC2CCCN(C(=O)c3cc4ccccc4o3)C2)c1 (stereo unspecified)	MITF act 84, esBAF inh 62
O=C(C[C@H]1CC[C@H](NC(=O)c2ccccn2)[C@H](CO)O1)NCc1cccc(F)c1	none (no result: MITF act, Wnt bcat act)
CCCC(=O)Nc1ccc2c(c1)C(=O)N(C)C[C@@H](OC)[C@H](C)CN(S(=O)(=O)c1cn(C)cn1)[C@@H](C)CO2	none (no result: MITF act, Env fusion inh, Wnt bcat act)
CC1(C)Cc2c(sc3nc(-c4cccs4)n(N)c(=O)c23)CO1	esBAF inh 72.6 (no result: ERAP1 HTS inh, Wnt bcat act)
O=C(Nc1ccc(F)cc1)N1C[C@@H]2[C@H](c3ccccc31)[C@H](CO)N2C(=O)c1cccnc1	none (no result: MITF act, Env fusion inh, Wnt bcat act)
CC(=O)Nc1ccc2c(c1)C(=O)N(C)[C@@H]1CC[C@@H](CC(=O)NCc3ccccc3Cl)O[C@@H]1CO2	none (no result: MITF act, Wnt bcat act)
N#Cc1ccc(OCC(=O)N2CCc3ccccc32)cc1	esBAF inh 44.5
COC(=O)c1cccc(CC2(C)C(=O)Nc3cc(-c4ccccc4Cl)ccc32)c1 (stereo unspecified)	Env fusion inh 90.0 (no result: MITF act)
O=C(Nc1ccc2c(c1)OCCO2)c1ccc(CN2CCOCC2)cc1	esBAF inh 56 (no result: ERAP1 HTS inh, Env fusion inh, Wnt bcat act)
CCc1nc2c(OCc3ccc(C(F)(F)F)cc3)cccn2c1N(C)C(=O)c1ccco1	Env fusion inh 56.6 (no result: MITF act)
NC(N)=NC(=O)c1nc(Cl)c(N2CCCCCC2)nc1N	MITF act 126.0, esBAF inh 58.6, Env fusion inh 61.7
COCC(=O)N[C@@H]1C=C[C@H](CC(=O)N2CCCCC2)O[C@@H]1CO	none (no result: MITF act, ERAP1 HTS inh, Cneo AK release, Wnt bcat act)
COc1ccc(NCc2cc3cc(OC)ccc3[nH]c2=O)cc1	none (no result: Env fusion inh)
C/C=C/c1ccc2c(c1)O[C@H](CN(C)C(=O)CN1CCOCC1)[C@H](C)CN([C@@H](C)CO)S2(=O)=O	none (no result: MITF act, Wnt bcat act)
O=C(Nc1ccccc1C(=O)Nc1ccc(Br)cn1)c1ccccc1Cl	none (no result: Env fusion inh)
Cc1ccc(-c2cn3c(=O)cc(C)[nH]c3n2)cc1	esBAF inh inconclusive, Wnt bcat act 45 (no result: ERAP1 HTS inh)
COc1cccc(-c2ccc3n(c2=O)C[C@H]2[C@H](CO)[C@@H](C(=O)NC4CCC4)[C@@H]3N2C)c1	none (no result: MITF act, Env fusion inh, Wnt bcat act)
C=CS(=O)(=O)c1c2cc(OC)ccc2nc2ccc(OC)cc12	Wnt bcat act 458 (no result: MITF act, esBAF inh, Cneo AK release)
CCCCOP(=O)(c1ccc(N(C)C)cc1)C(O)c1c(Cl)cccc1Cl (stereo unspecified)	Env fusion inh 59
CCOC(=O)/C(=N\Nc1ccccc1)S(=O)(=O)c1ccccc1	none (no result: Env fusion inh)
c1coc(CN2CN=C(Nc3nc4ccccc4s3)NC2)c1	esBAF inh 51 (no result: ERAP1 HTS inh)
CCC(=O)Nc1ccc2c(c1)C(=O)N(C)C[C@H](OC)[C@H](C)CN(CC1CCOCC1)[C@@H](C)CO2	none (no result: MITF act, ERAP1 HTS inh, Wnt bcat act)
O=C(C1CCC(CNc2nc(=S)[nH]c3ccccc23)CC1)N1CCN(c2ccccn2)CC1 (stereo unspecified)	Env fusion inh 65 (no result: ERAP1 HTS inh, Wnt bcat act)
